Paper PMC3954597 (Biochemistry, 2014)

Tests used:
Format in all cases: biochemical
[1] = biological target: T1, PTP1B (Homo sapiens, UniProt P18031); assay: PTP assay, wild-type PTP1B; settings: for kcat/KM x10^6: WT catalytic domain aa 1–321, 100 mM HEPES pH 7.4, monitored at 282 nm
T1 sequence (P18031 1-321): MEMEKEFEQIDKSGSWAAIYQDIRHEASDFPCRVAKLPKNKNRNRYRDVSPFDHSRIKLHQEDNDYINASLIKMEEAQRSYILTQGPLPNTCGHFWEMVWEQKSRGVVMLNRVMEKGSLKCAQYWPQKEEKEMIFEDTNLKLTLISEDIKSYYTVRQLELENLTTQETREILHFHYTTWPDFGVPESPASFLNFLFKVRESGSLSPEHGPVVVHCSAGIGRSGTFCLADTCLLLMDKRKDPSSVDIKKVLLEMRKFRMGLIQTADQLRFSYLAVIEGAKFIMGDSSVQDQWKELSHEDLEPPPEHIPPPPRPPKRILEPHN
How it was run: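 E. coli-expressed catalytic domains were used: wild-type, R24M or R47E PTP1B (aa 1–321), and SHP-1 (aa 205–595). Reactions started with PTP (0.5–20000 nM final) and dephosphorylation was monitored continuously at 282 nm. kcat, KM and kcat/KM came from initial-rate fits (Michaelis–Menten, or V = kcat[E][S]/KM when KM >> [S]) or from fits of progress curves.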

[2] = biological target: T2, PTPRC (Homo sapiens, UniProt P08575); assay: PTP assay, PTPRC; settings: for Km / kcat / kcat/KM x10^6: catalytic domain, 100 mM HEPES pH 7.4, monitored at 282 nm
T2 sequence (P08575 620-1236): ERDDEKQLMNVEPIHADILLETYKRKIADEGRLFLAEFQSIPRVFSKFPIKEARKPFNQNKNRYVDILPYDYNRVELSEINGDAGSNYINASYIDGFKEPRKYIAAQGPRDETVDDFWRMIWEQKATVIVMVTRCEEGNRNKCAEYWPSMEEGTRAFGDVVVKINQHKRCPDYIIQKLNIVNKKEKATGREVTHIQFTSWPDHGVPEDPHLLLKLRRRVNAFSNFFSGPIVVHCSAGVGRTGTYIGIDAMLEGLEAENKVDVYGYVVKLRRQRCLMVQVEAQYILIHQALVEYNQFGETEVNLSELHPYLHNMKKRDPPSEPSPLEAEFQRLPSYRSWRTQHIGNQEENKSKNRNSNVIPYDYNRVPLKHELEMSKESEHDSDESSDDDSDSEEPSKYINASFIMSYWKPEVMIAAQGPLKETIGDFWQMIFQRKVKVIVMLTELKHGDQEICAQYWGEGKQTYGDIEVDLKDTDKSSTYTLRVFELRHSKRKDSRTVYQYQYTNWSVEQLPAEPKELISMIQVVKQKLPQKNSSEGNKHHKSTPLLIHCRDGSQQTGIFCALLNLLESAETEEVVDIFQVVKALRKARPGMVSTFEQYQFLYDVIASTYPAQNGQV
How it was run: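 His-tagged catalytic domains were made in E. coli: PTPD2 aa 876–1187 and PTPRC aa 620–1236 with N-terminal tags, PTPD1 aa 875–1174 and SHP-2 aa 199–593 with C-terminal tags. Enzyme was added at 0.5–20000 nM final. A282 (Δε 1102 M−1 cm−1) was followed. Constants came from Michaelis–Menten fits of initial rates (<60 s), or from fits of progress curves run to substrate depletion.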

[3] = biological target: T3, PTPRO (Homo sapiens, UniProt Q16827); assay: PTP assay, PTPRO; settings: for Km / kcat / kcat/KM x10^6: catalytic domain, 100 mM HEPES pH 7.4, monitored at 282 nm
T3 sequence (Q16827 938-1195 limits assumed): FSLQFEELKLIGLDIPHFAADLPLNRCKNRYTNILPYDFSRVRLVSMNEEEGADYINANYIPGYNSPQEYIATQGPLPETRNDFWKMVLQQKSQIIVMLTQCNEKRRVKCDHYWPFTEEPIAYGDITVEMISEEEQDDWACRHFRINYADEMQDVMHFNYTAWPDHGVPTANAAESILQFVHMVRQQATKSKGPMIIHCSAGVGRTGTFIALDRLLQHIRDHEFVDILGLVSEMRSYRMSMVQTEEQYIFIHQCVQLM

[4] = biological target: PTPRB (Homo sapiens, UniProt P23467); assay: PTP assay, PTPRB; settings: for Km / kcat / kcat/KM x10^6: catalytic domain, 100 mM HEPES pH 7.4, monitored at 282 nm
[5] = biological target: T4, HePTP (Homo sapiens, UniProt P35236); assay: PTP assay, HePTP
T4 sequence (P35236 43-356): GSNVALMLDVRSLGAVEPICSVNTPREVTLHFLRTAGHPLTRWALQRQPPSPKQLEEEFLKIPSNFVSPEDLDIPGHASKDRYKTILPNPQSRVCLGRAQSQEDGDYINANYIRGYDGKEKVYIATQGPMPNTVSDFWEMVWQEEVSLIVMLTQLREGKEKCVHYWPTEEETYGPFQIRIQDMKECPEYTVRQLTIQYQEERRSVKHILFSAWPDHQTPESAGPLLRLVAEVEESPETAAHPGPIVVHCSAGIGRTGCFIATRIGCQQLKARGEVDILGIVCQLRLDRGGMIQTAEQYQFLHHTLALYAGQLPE

[6] = biological target: T5, PTPRD (Homo sapiens, UniProt P23468); assay: PTP assay, PTPRD
T5 sequence (P23468 1299-1899): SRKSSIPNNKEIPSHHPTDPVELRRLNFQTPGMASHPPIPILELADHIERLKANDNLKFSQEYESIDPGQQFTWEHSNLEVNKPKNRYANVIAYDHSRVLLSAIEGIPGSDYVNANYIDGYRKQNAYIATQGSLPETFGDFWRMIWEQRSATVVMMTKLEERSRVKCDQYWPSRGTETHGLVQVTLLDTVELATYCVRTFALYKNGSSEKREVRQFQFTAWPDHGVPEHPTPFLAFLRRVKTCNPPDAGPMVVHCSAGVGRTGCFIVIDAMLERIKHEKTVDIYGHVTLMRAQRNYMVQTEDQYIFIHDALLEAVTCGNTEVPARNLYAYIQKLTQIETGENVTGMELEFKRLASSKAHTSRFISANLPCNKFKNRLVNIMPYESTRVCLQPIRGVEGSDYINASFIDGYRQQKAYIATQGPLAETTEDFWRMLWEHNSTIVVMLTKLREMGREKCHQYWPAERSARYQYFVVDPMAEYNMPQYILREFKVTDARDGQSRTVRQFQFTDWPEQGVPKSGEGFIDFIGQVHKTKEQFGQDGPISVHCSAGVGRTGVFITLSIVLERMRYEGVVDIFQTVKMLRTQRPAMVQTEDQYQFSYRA

[7] = kcat/KM of neutral peptide over basic Ac-YRKRFpYRYKF-NH2
[8] = catalytic domain, 100 mM HEPES pH 7.4, monitored at 282 nm
[9] = kcat/KM of acidic peptide over basic Ac-YRKRFpYRYKF-NH2
[10] = kcat/KM of acidic peptide over neutral Ac-SASASpYSASA-NH2

Sequence of PTPRB (P23467 1686-1971): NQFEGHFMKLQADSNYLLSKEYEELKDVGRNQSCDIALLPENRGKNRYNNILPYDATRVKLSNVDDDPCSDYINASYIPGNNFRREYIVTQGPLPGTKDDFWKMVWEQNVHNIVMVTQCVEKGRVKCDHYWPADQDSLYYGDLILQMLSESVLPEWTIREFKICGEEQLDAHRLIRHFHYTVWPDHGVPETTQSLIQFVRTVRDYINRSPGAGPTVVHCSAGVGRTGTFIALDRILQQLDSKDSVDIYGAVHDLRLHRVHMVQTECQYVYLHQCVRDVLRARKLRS

Row | Substance | kcat/KM x10^6 [1] | Km [2] | kcat [2] | kcat/KM x10^6 [2] | Km [3] | kcat [3] | kcat/KM x10^6 [3] | Km [4] | kcat [4] | kcat/KM x10^6 [4] | kcat/KM x10^6 [5, 8] | kcat/KM x10^6 [6, 8] | further results
1 | Ac-SASASpYSASA-NH2 | 2.3 x10^6 M^−1 s^−1 | 170 ± 20 µM | 340 ± 50 s⁻¹ | 2.0 x10^6 M^−1 s^−1 | 250 ± 10 µM | 240 ± 8 s⁻¹ | 0.94 x10^6 M^−1 s^−1 | 26 ± 1 µM | 56 ± 2 s⁻¹ | 2.2 x10^6 M^−1 s^−1 | 0.0006 x10^6 M^−1 s^−1 | 0.00068 x10^6 M^−1 s^−1 | kcat/KM x 10^7 ([1]; WT PTP1B aa 1–321, pH 7.4): 0.23 x 10^7 M^−1 s^−1; Neutral/Basic ratio of kcat/KM values [1, 7]: 61; Neutral/Basic ratio of kcat/KM values [2, 7]: 41; Neutral/Basic ratio of kcat/KM values [3, 7]: 18; Neutral/Basic ratio of kcat/KM values [4, 7]: 77; Neutral/Basic ratio of kcat/KM values [6, 7]: 1
2 | Ac-YRKRFpYRYKF-NH2 | 0.037 x10^6 M^−1 s^−1 |  |  | 0.049 x10^6 M^−1 s^−1 |  |  | 0.053 x10^6 M^−1 s^−1 |  |  | 0.028 x10^6 M^−1 s^−1 | 0.000010 x10^6 M^−1 s^−1 | 0.0007 x10^6 M^−1 s^−1 | 
3 | Ac-YDEDFpYDYEF-NH2 | 55 x10^6 M^−1 s^−1 | 7 ± 0.9 µM | 300 ± 20 s⁻¹ | 43 x10^6 M^−1 s^−1 | 5.7 ± 0.8 µM | 200 ± 10 s⁻¹ | 35 x10^6 M^−1 s^−1 | 1.8 ± 0.4 µM | 55 ± 2 s⁻¹ | 31 x10^6 M^−1 s^−1 | 0.025 x10^6 M^−1 s^−1 | 0.014 x10^6 M^−1 s^−1 | Acidic/Basic ratio of kcat/KM values [1, 9]: 1500; Acidic/Neutral ratio of kcat/KM values [1, 10]: 24; Acidic/Basic ratio of kcat/KM values [2, 9]: 880; Acidic/Neutral ratio of kcat/KM values [2, 10]: 22; Acidic/Basic ratio of kcat/KM values [3, 9]: 660; Acidic/Neutral ratio of kcat/KM values [3, 10]: 37; Acidic/Basic ratio of kcat/KM values [4, 9]: 1100; Acidic/Neutral ratio of kcat/KM values [4, 10]: 14; Km [5, 8]: 280 ± 25 µM; kcat [5, 8]: 7.0 ± 0.3 s⁻¹; Acidic/Basic ratio of kcat/KM values [5, 9]: 2500; Acidic/Neutral ratio of kcat/KM values [5, 10]: 42; Km [6, 8]: > 60 µM; kcat [6, 8]: >0.86 s⁻¹; Acidic/Basic ratio of kcat/KM values [6, 9]: 21; Acidic/Neutral ratio of kcat/KM values [6, 10]: 21
